Data as given in ChEMBL document CHEMBL4393701, “Appendix A. dithioloquinolinethiones as new potential multitargeted antibacterial and antifungal agents: Synthesis, biological evaluation and molecular docking studies” (2019).
Converted amounts (≈) assume the structure as drawn.

tested on: Bacillus cereus; experiment: Antibacterial activity against Bacillus cereus clinical isolate after 24 hrs by iodonitrotetrazolium chloride dye based microdilution assay; type: functional; details: not given
In short: (§1)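 Fresh overnight cultures adjusted spectrophotometrically to 1×10^5 CFU/mL, giving 1.0×10^4 CFU per well in tryptic soy broth. Compounds were dissolved in 5% DMSO and tested at 0.001-1.0 mg/ml by serial dilution; 5% DMSO was the negative control. After 24 h at 37 °C, 0.2 mg/mL INT solution was added for 30 min at 37 °C and OD read at 655 nm. MIC is the lowest concentration giving significant growth inhibition versus the positive control. Duplicates, repeated three times.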

| MIC [µM] | SMILES |
| --- | --- |
| 38.2 (≈ 15 µg/mL) | CC1(C)c2ssc(=S)c2-c2cccc3c2N1C(=O)/C3=N/NC(N)=S |

tested on: Bacillus cereus; experiment: Bactericidal activity against Bacillus cereus clinical isolate incubated for 24 hrs followed by re-plating on tryptic soy broth; type: functional; details: not given
In short: (§2)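 Bacteria were grown in tryptic soy broth, 1.0×10^4 CFU per well, with compounds in 5% DMSO at 0.001-1.0 mg/ml for 24 h at 37 °C. Then 10 µL was subcultured into fresh TSB. MBC is the lowest concentration showing no growth after subculture, taken as 99.5% kill of the original inoculum. Duplicates, repeated three times.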

| SMILES | MBC [µM] |
| --- | --- |
| CC1(C)c2ssc(=S)c2-c2cccc3c2N1C(=O)/C3=N/NC(N)=S | 76.4 (≈ 30 µg/mL) |

tested on: Micrococcus flavus; experiment: Antibacterial activity against Micrococcus flavus ATCC 10240 after 24 hrs by iodonitrotetrazolium chloride dye based microdilution method; type: functional; details: ATCC 10240, 24 h; in short: as §1

| MIC [µM] | SMILES |
| --- | --- |
| 38.2 (≈ 15 µg/mL) | CC1(C)c2ssc(=S)c2-c2cccc3c2N1C(=O)/C3=N/NC(N)=S |

tested on: Micrococcus flavus; experiment: Bactericidal activity against Micrococcus flavus ATCC 10240 incubated for 24 hrs followed by re-plating on tryptic soy broth; type: functional; details: ATCC 10240, 24 h; in short: as §2

| SMILES | MBC [µM] |
| --- | --- |
| CC1(C)c2ssc(=S)c2-c2cccc3c2N1C(=O)/C3=N/NC(N)=S | 76.4 (≈ 30 µg/mL) |

tested on: Staphylococcus aureus; experiment: Antibacterial activity against Staphylococcus aureus ATCC 6538 after 24 hrs by iodonitrotetrazolium chloride dye based microdilution method; type: functional; details: ATCC 6538, 24 h; in short: as §1

| MIC [µM] | SMILES |
| --- | --- |
| 38.2 (≈ 15 µg/mL) | CC1(C)c2ssc(=S)c2-c2cccc3c2N1C(=O)/C3=N/NC(N)=S |

tested on: Staphylococcus aureus; experiment: Bactericidal activity against Staphylococcus aureus ATCC 6538 incubated for 24 hrs followed by re-plating on tryptic soy broth; type: functional; details: ATCC 6538, 24 h; in short: as §2

| SMILES | MBC [µM] |
| --- | --- |
| CC1(C)c2ssc(=S)c2-c2cccc3c2N1C(=O)/C3=N/NC(N)=S | 76.4 (≈ 30 µg/mL) |

tested on: Listeria monocytogenes; experiment: Antibacterial activity against Listeria monocytogenes NCTC 7973 after 24 hrs by iodonitrotetrazolium chloride dye based microdilution method; type: functional; details: NCTC 7973, 24 h; in short: as §1

| MIC [µM] | SMILES |
| --- | --- |
| 38.2 (≈ 15 µg/mL) | CC1(C)c2ssc(=S)c2-c2cccc3c2N1C(=O)/C3=N/NC(N)=S |

tested on: Listeria monocytogenes; experiment: Bactericidal activity against Listeria monocytogenes NCTC 7973 incubated for 24 hrs followed by re-plating on tryptic soy broth; type: functional; details: NCTC 7973, 24 h; in short: as §2

| SMILES | MBC [µM] |
| --- | --- |
| CC1(C)c2ssc(=S)c2-c2cccc3c2N1C(=O)/C3=N/NC(N)=S | 76.4 (≈ 30 µg/mL) |

tested on: Enterobacter cloacae; experiment: Antibacterial activity against Enterobacter cloacae clinical isolate after 24 hrs by iodonitrotetrazolium chloride dye based microdilution method; type: functional; details: not given; in short: as §1

| MIC [µM] | SMILES |
| --- | --- |
| 38.2 (≈ 15 µg/mL) | CC1(C)c2ssc(=S)c2-c2cccc3c2N1C(=O)/C3=N/NC(N)=S |

tested on: Enterobacter cloacae; experiment: Bactericidal activity against Enterobacter cloacae incubated for 24 hrs followed by re-plating on tryptic soy broth; type: functional; details: not given; in short: as §2

| SMILES | MBC [µM] |
| --- | --- |
| CC1(C)c2ssc(=S)c2-c2cccc3c2N1C(=O)/C3=N/NC(N)=S | 76.4 (≈ 30 µg/mL) |

tested on: Pseudomonas aeruginosa; experiment: Antibacterial activity against Pseudomonas aeruginosa ATCC 27853 after 24 hrs by iodonitrotetrazolium chloride dye based microdilution method; type: functional; details: ATCC 27853, 24 h; in short: as §1

| MIC [µM] | SMILES |
| --- | --- |
| 38.2 (≈ 15 µg/mL) | CC1(C)c2ssc(=S)c2-c2cccc3c2N1C(=O)/C3=N/NC(N)=S |

tested on: Pseudomonas aeruginosa; experiment: Bactericidal activity against Pseudomonas aeruginosa ATCC 27853 incubated for 24 hrs followed by re-plating on tryptic soy broth; type: functional; details: ATCC 27853, 24 h; in short: as §2

| SMILES | MBC [µM] |
| --- | --- |
| CC1(C)c2ssc(=S)c2-c2cccc3c2N1C(=O)/C3=N/NC(N)=S | 76.4 (≈ 30 µg/mL) |

tested on: Salmonella typhimurium; experiment: Antibacterial activity against Salmonella typhimurium ATCC 13311 after 24 hrs by iodonitrotetrazolium chloride dye based microdilution method; type: functional, Salmonella enterica subsp. enterica serovar Typhimurium; details: Salmonella enterica, ATCC 13311, 24 h; in short: as §1

| MIC [µM] | SMILES |
| --- | --- |
| 38.2 (≈ 15 µg/mL) | CC1(C)c2ssc(=S)c2-c2cccc3c2N1C(=O)/C3=N/NC(N)=S |

tested on: Salmonella typhimurium; experiment: Bactericidal activity against Salmonella typhimurium ATCC 13311 incubated for 24 hrs followed by re-plating on tryptic soy broth; type: functional, Salmonella enterica subsp. enterica serovar Typhimurium; details: Salmonella enterica, ATCC 13311, 24 h; in short: as §2

| SMILES | MBC [µM] |
| --- | --- |
| CC1(C)c2ssc(=S)c2-c2cccc3c2N1C(=O)/C3=N/NC(N)=S | 76.4 (≈ 30 µg/mL) |

tested on: Escherichia coli; experiment: Antibacterial activity against Escherichia coli ATCC 35210 after 24 hrs by iodonitrotetrazolium chloride dye based microdilution method; type: functional; details: ATCC 35210, 24 h; in short: as §1

| MIC [µM] | SMILES |
| --- | --- |
| 38.2 (≈ 15 µg/mL) | CC1(C)c2ssc(=S)c2-c2cccc3c2N1C(=O)/C3=N/NC(N)=S |

tested on: Escherichia coli; experiment: Bactericidal activity against Escherichia coli ATCC 35210 incubated for 24 hrs followed by re-plating on tryptic soy broth; type: functional; details: ATCC 35210, 24 h; in short: as §2

| SMILES | MBC [µM] |
| --- | --- |
| CC1(C)c2ssc(=S)c2-c2cccc3c2N1C(=O)/C3=N/NC(N)=S | 76.4 (≈ 30 µg/mL) |

tested on: Aspergillus fumigatus; experiment: Antifungal activity against Aspergillus fumigatus ATCC 1022 after 72 hrs by microdilution technique; type: functional; details: ATCC 1022, 72 h
In short: (§3)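 Spores were washed off malt agar with 0.85% saline containing 0.1% Tween 80 and adjusted to about 1.0×10^5 per well. Compounds in 5% DMSO were serially diluted (0.001-1.0 mg/ml) in malt broth with inoculum. Plates were shaken at 160 rpm for 72 h at 28 °C. MIC is the lowest concentration without visible growth under a binocular microscope. Three independent experiments in duplicate.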

| MIC [×10⁻² mM] | SMILES |
| --- | --- |
| 7.64 | CC1(C)c2ssc(=S)c2-c2cccc3c2N1C(=O)/C3=N/NC(N)=S |

tested on: Aspergillus fumigatus; experiment: Fungicidal activity against Aspergillus fumigatus ATCC 1022 incubated for 72 hrs followed by sub-culturing on broth malt medium and measured after 72 hrs; type: functional; details: ATCC 1022, 72 h
In short: (§4)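 After 72 h exposure in malt broth, 2 µL from test wells was subcultured into wells holding 100 µL broth and incubated a further 72 h at 28 °C. MFC is the lowest concentration with no visible growth, taken as 99.5% kill of the original inoculum. Three independent experiments in duplicate.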

| SMILES | MFC [×10⁻² mM] |
| --- | --- |
| CC1(C)c2ssc(=S)c2-c2cccc3c2N1C(=O)/C3=N/NC(N)=S | 15.2 |

tested on: Aspergillus versicolor; experiment: Antifungal activity against Aspergillus versicolor ATCC 11730 after 72 hrs by microdilution method; type: functional; details: ATCC 11730, 72 h; in short: as §3

| MIC [×10⁻² mM] | SMILES |
| --- | --- |
| 11.5 | CC1(C)c2ssc(=S)c2-c2cccc3c2N1C(=O)/C3=N/NC(N)=S |

tested on: Aspergillus versicolor; experiment: Fungicidal activity against Aspergillus versicolor ATCC 11730 incubated for 72 hrs followed by sub-culturing on broth malt medium and measured after 72 hrs; type: functional; details: ATCC 11730, 72 h; in short: as §4

| SMILES | MFC [×10⁻² mM] |
| --- | --- |
| CC1(C)c2ssc(=S)c2-c2cccc3c2N1C(=O)/C3=N/NC(N)=S | 30.6 |

tested on: Aspergillus ochraceus; experiment: Antifungal activity against Aspergillus ochraceus ATCC 12066 after 72 hrs by microdilution technique; type: functional; details: ATCC 12066, 72 h; in short: as §3

| MIC [×10⁻² mM] | SMILES |
| --- | --- |
| 15.2 | CC1(C)c2ssc(=S)c2-c2cccc3c2N1C(=O)/C3=N/NC(N)=S |

tested on: Aspergillus ochraceus; experiment: Fungicidal activity against Aspergillus ochraceus ATCC 12066 incubated for 72 hrs followed by sub-culturing on broth malt medium and measured after 72 hrs; type: functional; details: ATCC 12066, 72 h; in short: as §4

| SMILES | MFC [×10⁻² mM] |
| --- | --- |
| CC1(C)c2ssc(=S)c2-c2cccc3c2N1C(=O)/C3=N/NC(N)=S | 30.6 |

tested on: Aspergillus niger; experiment: Antifungal activity against Aspergillus niger ATCC 6275 after 72 hrs by microdilution technique; type: functional; details: ATCC 6275, 72 h; in short: as §3

| MIC [×10⁻² mM] | SMILES |
| --- | --- |
| 15.2 | CC1(C)c2ssc(=S)c2-c2cccc3c2N1C(=O)/C3=N/NC(N)=S |

tested on: Aspergillus niger; experiment: Fungicidal activity against Aspergillus niger ATCC 6275 incubated for 72 hrs followed by sub-culturing on broth malt medium and measured after 72 hrs; type: functional; details: ATCC 6275, 72 h; in short: as §4

| SMILES | MFC [×10⁻² mM] |
| --- | --- |
| CC1(C)c2ssc(=S)c2-c2cccc3c2N1C(=O)/C3=N/NC(N)=S | 30.6 |

tested on: Trichoderma viride; experiment: Antifungal activity against Trichoderma viride IAM 5061 after 72 hrs by microdilution technique; type: functional; details: IAM 5061, 72 h; in short: as §3

| MIC [×10⁻² mM] | SMILES |
| --- | --- |
| 1.52 | CC1(C)c2ssc(=S)c2-c2cccc3c2N1C(=O)/C3=N/NC(N)=S |

tested on: Trichoderma viride; experiment: Fungicidal activity against Trichoderma viride IAM 5061 incubated for 72 hrs followed by sub-culturing on broth malt medium and measured after 72 hrs; type: functional; details: IAM 5061, 72 h; in short: as §4

| SMILES | MFC [×10⁻² mM] |
| --- | --- |
| CC1(C)c2ssc(=S)c2-c2cccc3c2N1C(=O)/C3=N/NC(N)=S | 3.82 |

tested on: Penicillium ochrochloron; experiment: Antifungal activity against Penicillium ochrochloron ATCC 9112 after 72 hrs by microdilution technique; type: functional; details: ATCC 9112, 72 h; in short: as §3

| MIC [×10⁻² mM] | SMILES |
| --- | --- |
| 3.82 | CC1(C)c2ssc(=S)c2-c2cccc3c2N1C(=O)/C3=N/NC(N)=S |

tested on: Penicillium ochrochloron; experiment: Fungicidal activity against Penicillium ochrochloron ATCC 9112 incubated for 72 hrs followed by sub-culturing on broth malt medium and measured after 72 hrs; type: functional; details: ATCC 9112, 72 h; in short: as §4

| SMILES | MFC [×10⁻² mM] |
| --- | --- |
| CC1(C)c2ssc(=S)c2-c2cccc3c2N1C(=O)/C3=N/NC(N)=S | 7.64 |

tested on: not listed separately; experiment: Antifungal activity against Penicillium funiculosum ATCC 36839 after 72 hrs by microdilution technique; type: functional; details: Talaromyces pinophilus, ATCC 36839, 72 h; in short: as §3

| MIC [×10⁻² mM] | SMILES |
| --- | --- |
| 11.5 | CC1(C)c2ssc(=S)c2-c2cccc3c2N1C(=O)/C3=N/NC(N)=S |

tested on: not listed separately; experiment: Fungicidal activity against Penicillium funiculosum ATCC 36839 incubated for 72 hrs followed by sub-culturing on broth malt medium and measured after 72 hrs; type: functional; details: Talaromyces pinophilus, ATCC 36839, 72 h; in short: as §4

| SMILES | MFC [×10⁻² mM] |
| --- | --- |
| CC1(C)c2ssc(=S)c2-c2cccc3c2N1C(=O)/C3=N/NC(N)=S | 30.6 |

tested on: Penicillium cyclopium; experiment: Antifungal activity against Penicillium verrucosum var. cyclopium food isolate after 72 hrs by microdilution technique; type: functional; details: not given; in short: as §3

| MIC [×10⁻² mM] | SMILES |
| --- | --- |
| 11.5 | CC1(C)c2ssc(=S)c2-c2cccc3c2N1C(=O)/C3=N/NC(N)=S |

tested on: Penicillium cyclopium; experiment: Fungicidal activity against Penicillium verrucosum var. cyclopium food isolate incubated for 72 hrs followed by sub-culturing on broth malt medium and measured after 72 hrs; type: functional; details: not given; in short: as §4

| SMILES | MFC [×10⁻² mM] |
| --- | --- |
| CC1(C)c2ssc(=S)c2-c2cccc3c2N1C(=O)/C3=N/NC(N)=S | 30.6 |
